From ChEMBL document CHEMBL1151428, “Capability of 11 antipneumococcal antibiotics to select for resistance by multistep and single-step methodologies” (2007)
≈ marks a conversion by molar mass, not a printed value.

Legend:
Type in all cases: functional
Streptococcus pneumoniae [1] = test: Antimicrobial activity against drug-resistant Streptococcus pneumoniae isolate 3413 after 30 passages by multi-step resistance selection technique
Procedure, shortened: (§1)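 Daily serial passage in subinhibitory drug in cation-adjusted Mueller-Hinton broth with 5% lysed horse blood, 1 ml per tube, fresh broth for tigecycline. Each day, 10 μl was taken from the tube one to two dilutions below the MIC whose turbidity matched the growth control and used for the next MIC. Passaging ran until MIC rose ≥8 times, minimum 14 and maximum 50 passages. Clone MICs were read by macrodilution.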

Streptococcus pneumoniae [2] = test: Antimicrobial activity against drug-resistant Streptococcus pneumoniae isolate 3413 after 30 passages with Telithromycin measured after 10 antibiotic-free subculture by multi-step resistance selection technique
Procedure, shortened: (§2)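 Mutants selected by daily broth passage in subinhibitory drug in cation-adjusted Mueller-Hinton broth with 5% lysed horse blood. Stability was tested by 10 daily passages on blood agar without antibiotic, then macrodilution MIC.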

Streptococcus pneumoniae [3] = test: Antimicrobial activity against drug-resistant Streptococcus pneumoniae isolate 1076 after 14 passages by multi-step resistance selection technique
Procedure, shortened: (§3)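 Daily serial passage in subinhibitory drug levels in 1 ml cation-adjusted Mueller-Hinton broth with 5% lysed horse blood; fresh broth for tigecycline. Each day, 10 μl were taken from the tube one to two dilutions below the MIC whose turbidity matched the growth control, and used to set the next MIC. […] MIC by macrodilution.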

Streptococcus pneumoniae [4] = test: Antimicrobial activity against drug-resistant Streptococcus pneumoniae isolate 1077 after 29 passages with azithromycin measured after 10 antibiotic-free subculture by multi-step resistance selection technique; procedure, shortened: as §2
Streptococcus pneumoniae [5] = test: Antimicrobial activity against drug-resistant Streptococcus pneumoniae isolate 37 after 14 passages with Telithromycin measured after 10 antibiotic-free subculture by multi-step resistance selection technique
Streptococcus pneumoniae [6] = test: Antimicrobial activity against drug-resistant Streptococcus pneumoniae isolate 24 after 14 passages with Telithromycin measured after 10 antibiotic-free subculture by multi-step resistance selection technique; procedure, shortened: as §2
Streptococcus pneumoniae [7] = test: Antimicrobial activity against drug-resistant Streptococcus pneumoniae isolate 1077 after 49 passages with clindamycin measured after 10 antibiotic-free subculture by multi-step resistance selection technique
Streptococcus pneumoniae [8] = test: Antimicrobial activity against drug-resistant Streptococcus pneumoniae isolate 1077 by NCCLS M7-A7 method
Streptococcus pneumoniae [9] = test: Antimicrobial activity against drug-resistant Streptococcus pneumoniae isolate 3676 by NCCLS M7-A7 method
Streptococcus pneumoniae [10] = test: Antimicrobial activity against drug-resistant Streptococcus pneumoniae isolate 3243 after 29 passages by multi-step resistance selection technique; procedure, shortened: as §1
Streptococcus pneumoniae [11] = test: Antimicrobial activity against drug-resistant Streptococcus pneumoniae isolate 37 after 14 passages by multi-step resistance selection technique
Procedure, shortened: (§4)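 Daily serial passage in broth at subinhibitory drug levels: 1 ml cation-adjusted Mueller-Hinton broth with 5% lysed horse blood; fresh broth for tigecycline. Each day 10 μl inoculum taken from the tube one to two dilutions below MIC matching growth-control turbidity, used to set next MIC. Continued until ≥8-fold MIC rise, minimum 14, maximum 50 passages; MIC read by macrodilution.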

Streptococcus pneumoniae [12] = test: Antimicrobial activity against drug-resistant Streptococcus pneumoniae isolate 3413 by NCCLS M7-A7 method
Streptococcus pneumoniae [13] = test: Antimicrobial activity against drug-resistant Streptococcus pneumoniae isolate 1077 after 15 passages by multi-step resistance selection technique; procedure, shortened: as §1
Streptococcus pneumoniae [14] = test: Antimicrobial activity against drug-resistant Streptococcus pneumoniae isolate 3274 after 48 passages by multi-step resistance selection technique; procedure, shortened: as §1
Streptococcus pneumoniae [15] = test: Antimicrobial activity against drug-resistant Streptococcus pneumoniae isolate 24 after 14 passages by multi-step resistance selection technique; procedure, shortened: as §3
Streptococcus pneumoniae [16] = test: Antimicrobial activity against drug-resistant Streptococcus pneumoniae isolate 3665 after 14 passages by multi-step resistance selection technique; procedure, shortened: as §3
Streptococcus pneumoniae [17] = test: Antimicrobial activity against drug-resistant Streptococcus pneumoniae isolate 3243 after 20 passages with moxifloxacin measured after 10 antibiotic-free subculture by multi-step resistance selection technique; procedure, shortened: as §2
Streptococcus pneumoniae [18] = test: Antimicrobial activity against drug-resistant Streptococcus pneumoniae isolate 3676 after 14 passages by multi-step resistance selection technique; procedure, shortened: as §4
Streptococcus pneumoniae [19] = test: Antimicrobial activity against drug-resistant Streptococcus pneumoniae isolate 3665 after 14 passages with Telithromycin measured after 10 antibiotic-free subculture by multi-step resistance selection technique
Streptococcus pneumoniae [20] = test: Antimicrobial activity against drug-resistant Streptococcus pneumoniae isolate 2527 after 14 passages by multi-step resistance selection technique; procedure, shortened: as §3
Streptococcus pneumoniae [21] = test: Antimicrobial activity against drug-resistant Streptococcus pneumoniae isolate 1076 after 50 passages by multi-step resistance selection technique; procedure, shortened: as §3
Streptococcus pneumoniae [22] = test: Antimicrobial activity against drug-resistant Streptococcus pneumoniae isolate 3009 after 21 passages by multi-step resistance selection technique; procedure, shortened: as §3
Streptococcus pneumoniae [23] = test: Antimicrobial activity against drug-resistant Streptococcus pneumoniae isolate 3413 after 50 passages by multi-step resistance selection technique
Procedure, shortened: (§5)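 Daily serial passage in subinhibitory drug levels in 1 ml cation-adjusted Mueller-Hinton broth with 5% lysed horse blood; fresh broth for tigecycline. Each day, 10 μl were taken from the tube one to two dilutions below the MIC whose turbidity matched the growth control, and used to set the next MIC. MIC by macrodilution.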

Streptococcus pneumoniae [24] = test: Antimicrobial activity against drug-resistant Streptococcus pneumoniae isolate 37 after 50 passages by multi-step resistance selection technique
Procedure, shortened: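 Daily serial passage in broth at subinhibitory drug levels: 1 ml cation-adjusted Mueller-Hinton broth with 5% lysed horse blood; fresh broth for tigecycline. Each day 10 μl inoculum taken from the tube one to two dilutions below MIC matching growth-control turbidity, used to set next MIC.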

Streptococcus pneumoniae [25] = test: Antimicrobial activity against drug-resistant Streptococcus pneumoniae isolate 1077 after 50 passages by multi-step resistance selection technique; procedure, shortened: as §5

Structure (SMILES)	MIC (Streptococcus pneumoniae [2])	MIC (Streptococcus pneumoniae [4])	MIC (Streptococcus pneumoniae [5])	MIC (Streptococcus pneumoniae [6])	MIC (Streptococcus pneumoniae [7])	MIC (Streptococcus pneumoniae [8])	MIC (Streptococcus pneumoniae [9])	MIC (Streptococcus pneumoniae [12])	MIC (Streptococcus pneumoniae [17])	MIC (Streptococcus pneumoniae [19])	MIC (Streptococcus pneumoniae [21])	MIC (Streptococcus pneumoniae [23])	MIC (Streptococcus pneumoniae [24])	MIC (Streptococcus pneumoniae [25])	other results
CC[C@H]1OC(=O)[C@H](C)C(=O)[C@H](C)[C@@H](O[C@@H]2O[C@H](C)C[C@H](N(C)C)[C@H]2O)[C@](C)(OC)C[C@@H](C)C(=O)[C@H](C)[C@H]2N(CCCCn3cnc(-c4cccnc4)c3)C(=O)O[C@]12C [TELITHROMYCIN]	0.5 µg/mL (≈ 0.616 µM)	0.125 µg/mL (≈ 0.154 µM)	8 µg/mL (≈ 9.85 µM)	16 µg/mL (≈ 19.7 µM)	0.06 µg/mL (≈ 0.0739 µM)	0.004 µg/mL (≈ 0.00493 µM)	0.06 µg/mL (≈ 0.0739 µM)	0.03 µg/mL (≈ 0.0369 µM)	0.016 µg/mL (≈ 0.0197 µM)	0.25 µg/mL (≈ 0.308 µM)	–	–	–	–	MIC (Streptococcus pneumoniae [1]): 0.25 µg/mL (≈ 0.308 µM); MIC (Streptococcus pneumoniae [3]): > 64 µg/mL; MIC (Streptococcus pneumoniae [10]): 0.06 µg/mL (≈ 0.0739 µM); MIC (Streptococcus pneumoniae [11]): 4 µg/mL (≈ 4.93 µM); MIC (Streptococcus pneumoniae [13]): 0.25 µg/mL (≈ 0.308 µM); MIC (Streptococcus pneumoniae [14]): 0.5 µg/mL (≈ 0.616 µM); MIC (Streptococcus pneumoniae [15]): 32 µg/mL (≈ 39.4 µM); MIC (Streptococcus pneumoniae [16]): 2 µg/mL (≈ 2.46 µM); MIC (Streptococcus pneumoniae [18]): 2 µg/mL (≈ 2.46 µM)
CO/N=C1\CN(c2nc3c(cc2F)c(=O)c(C(=O)O)cn3C2CC2)CC1CN (configuration not stated) [GEMIFLOXACIN]	0.03 µg/mL (≈ 0.077 µM)	0.25 µg/mL (≈ 0.642 µM)	0.03 µg/mL (≈ 0.077 µM)	0.016 µg/mL (≈ 0.0411 µM)	0.25 µg/mL (≈ 0.642 µM)	0.25 µg/mL (≈ 0.642 µM)	0.016 µg/mL (≈ 0.0411 µM)	0.016 µg/mL (≈ 0.0411 µM)	0.06 µg/mL (≈ 0.154 µM)	0.03 µg/mL (≈ 0.077 µM)	0.5 µg/mL (≈ 1.28 µM)	0.016 µg/mL (≈ 0.0411 µM)	0.016 µg/mL (≈ 0.0411 µM)	1 µg/mL (≈ 2.57 µM)	MIC (Streptococcus pneumoniae [20]): 2 µg/mL (≈ 5.14 µM); MIC (Streptococcus pneumoniae [22]): 1 µg/mL (≈ 2.57 µM)
C[C@@H](O)[C@H]1C(=O)N2C(C(=O)O)=C(SCCNC=N)C[C@H]12 [IMIPENEM ANHYDROUS]	0.125 µg/mL (≈ 0.418 µM)	0.008 µg/mL (≈ 0.0267 µM)	0.25 µg/mL (≈ 0.835 µM)	0.25 µg/mL (≈ 0.835 µM)	0.004 µg/mL (≈ 0.0134 µM)	0.008 µg/mL (≈ 0.0267 µM)	0.016 µg/mL (≈ 0.0534 µM)	0.125 µg/mL (≈ 0.418 µM)	0.004 µg/mL (≈ 0.0134 µM)	0.008 µg/mL (≈ 0.0267 µM)	0.008 µg/mL (≈ 0.0267 µM)	0.06 µg/mL (≈ 0.2 µM)	0.5 µg/mL (≈ 1.67 µM)	0.008 µg/mL (≈ 0.0267 µM)	–
CO/N=C(\C(=O)N[C@@H]1C(=O)N2C(C(=O)O)=C(CSc3nc(=O)c(O)nn3C)CS[C@H]12)c1csc(N)n1 [CEFTRIAXONE]	2 µg/mL (≈ 3.61 µM)	0.03 µg/mL (≈ 0.0541 µM)	2 µg/mL (≈ 3.61 µM)	2 µg/mL (≈ 3.61 µM)	0.016 µg/mL (≈ 0.0289 µM)	0.016 µg/mL (≈ 0.0289 µM)	0.03 µg/mL (≈ 0.0541 µM)	1 µg/mL (≈ 1.8 µM)	0.06 µg/mL (≈ 0.108 µM)	0.06 µg/mL (≈ 0.108 µM)	0.016 µg/mL (≈ 0.0289 µM)	1 µg/mL (≈ 1.8 µM)	1 µg/mL (≈ 1.8 µM)	0.016 µg/mL (≈ 0.0289 µM)	–
CN(C)c1cc(NC(=O)CNC(C)(C)C)c(O)c2c1C[C@H]1C[C@H]3[C@H](N(C)C)C(O)=C(C(N)=O)C(=O)[C@@]3(O)C(O)=C1C2=O [TIGECYCLINE]	0.03 µg/mL (≈ 0.0512 µM)	0.03 µg/mL (≈ 0.0512 µM)	0.03 µg/mL (≈ 0.0512 µM)	0.03 µg/mL (≈ 0.0512 µM)	0.03 µg/mL (≈ 0.0512 µM)	0.016 µg/mL (≈ 0.0273 µM)	0.016 µg/mL (≈ 0.0273 µM)	0.016 µg/mL (≈ 0.0273 µM)	0.03 µg/mL (≈ 0.0512 µM)	0.03 µg/mL (≈ 0.0512 µM)	0.03 µg/mL (≈ 0.0512 µM)	0.03 µg/mL (≈ 0.0512 µM)	0.016 µg/mL (≈ 0.0273 µM)	0.016 µg/mL (≈ 0.0273 µM)	–
